hDAT+cocaine – human DAT dopamine uptake with cocaine, either direction; Q01959; B-score at 10 µM; AID 449768; LLC-PK1 hDAT cells, [14C]-dopamine uptake with cocaine IC80; actives deviate in either direction; 1.3% of 110,000 active;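 active = Z score or B-score, a plate-position-corrected score, falls beyond the plate's 99.7% confidence bounds, in either direction; inactive = both scores lie inside the 99.7% bounds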;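 also: scored against the spread of the other compound wells on the same plate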
Target sequence (Q01959 whole entry, looked up): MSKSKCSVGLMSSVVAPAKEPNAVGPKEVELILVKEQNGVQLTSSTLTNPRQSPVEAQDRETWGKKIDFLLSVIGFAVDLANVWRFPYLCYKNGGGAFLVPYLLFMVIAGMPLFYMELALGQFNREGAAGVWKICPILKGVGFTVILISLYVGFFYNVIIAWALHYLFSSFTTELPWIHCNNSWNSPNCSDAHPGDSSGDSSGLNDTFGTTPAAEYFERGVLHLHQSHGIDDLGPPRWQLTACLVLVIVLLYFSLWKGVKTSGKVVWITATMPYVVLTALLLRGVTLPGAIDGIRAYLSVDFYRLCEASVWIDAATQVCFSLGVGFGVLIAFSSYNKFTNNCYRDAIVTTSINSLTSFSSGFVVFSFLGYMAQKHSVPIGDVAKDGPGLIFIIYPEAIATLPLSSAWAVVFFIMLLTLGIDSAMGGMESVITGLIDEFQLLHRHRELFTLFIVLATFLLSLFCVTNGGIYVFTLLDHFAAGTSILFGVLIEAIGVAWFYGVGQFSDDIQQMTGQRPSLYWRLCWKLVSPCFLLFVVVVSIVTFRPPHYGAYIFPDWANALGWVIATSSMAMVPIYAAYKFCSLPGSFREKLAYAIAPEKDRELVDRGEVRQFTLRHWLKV
E coli WT exp – growth inhibitors of E. coli BW25113 wild type; growth inhibition, % at 100 µM; AID 710; OD600 absorbance; 0.15% of 98,000 active;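 active = growth inhibition above about 50% at one test dose, limit read from the data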;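 also: growth measured after 20 h incubation at 37 °C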
PostGolgi ctrl – yeast control strain growth, post-Golgi counter-screen; efflux-deficient yeast background strain, growth absorbance A615, 16 h; inhibition, % at 10 µM; 5% of 98,000 active; AID 738
tolC growth inh – E. coli tolC mutant growth inhibition | growth inhibition, % at 10 µM (by protocol) | E. coli BW25113 tolC mutant growth, OD615 | 2.2% of 65,000 active;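 active = growth inhibition at or above a cutoff equal to the mean over every tested compound plus 3 SD, cut at about 60% in these data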;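 also: growth measured after 20 h incubation at 37 °C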
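Material: E. coli BW25113 ΔtolC::kan, tolC deletion mutant strain. Measure: percent growth inhibition. Schedule: 37 °C, 20 h exposure. Doses: single-point testing at 10 µM. Signal: A615 absorbance measurement. Buffer or medium: kanamycin-containing LB broth (50 µg/mL).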
D1 mod – allosteric modulators of human D1 dopamine receptor. 5.9% of 58,000 active. B-score at 10 µM. HEK293 D1, CRE-luciferase, dopamine EC30 potentiation; actives deviate in either direction. AID 641. P21728;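 active = luminescence count or its row- and column-corrected plate score outside the 99.7% band of the plate's sample wells, on either side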
PostGolgi yeast – growth inhibition of a yeast mutant, post-Golgi transport screen. post-Golgi transport phenotypic cell assay. inhibition, % at 10 µM. 0.9% of 98,000 active;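 also: yeast cells grown in 1536-well plates; yeast grown about 18 h at 30C before absorbance read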
D1 PAM confirm – D1 receptor (human) allosteric modulation, confirmed | shares compounds with D1 mod | HEK293 D1 CRE-luciferase, dopamine EC30 potentiation; stronger effect = higher value | luminescence at 10 µM | 88% of 2,200 active | AID 642;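 active = luminescence in either of two replicates above the same-plate mean plus 3 SD of the low-dose dopamine control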
D1 no dopamine – activates D1 CRE-luciferase signal without dopamine present; shares compounds with D1 mod; HEK293 D1 CRE-luciferase, luminescence, no dopamine; stronger effect = higher value; luminescence at 10 µM; 0.8% of 1,900 active; AID 646; in the data active = luminescence above about 3900
Isoprot counter – counter-screen for D1 modulators: isoproterenol response in HEK293 cells. HEK293 D1 CRE-luciferase, isoproterenol EC30 counter-screen. AID 647. calls only at 10 µM. shares compounds with D1 mod. 63% of 2,200 active;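 active = luminescence in either replicate above plate mean of wells with a partly effective reference agonist dose plus 3 SD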;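 also: isoproterenol raises cAMP through native beta-adrenoceptor Gs so signal bypasses D1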
The depositor's hits bear a star; i = inactive; . = not tested or not shown; + = active, no number. An excerpt weighted towards active compounds, which were near 9.3% of everything screened. Rule as the data show it, unless noted: active = inhibition above about 30%; inactive = the rest.

SMILES	hDAT+cocaine	E coli WT exp	PostGolgi ctrl	tolC growth inh	D1 mod	PostGolgi yeast	D1 PAM confirm	D1 no dopamine	Isoprot counter
COc1ccc(C2CC(c3cc(OC)ccc3OC)n3nnnc3N2)cc1 (stereo not drawn)	2.7	4	0	7	2.7*	5	9576*	1560	i
CCCCN1CN(S(=O)(=O)c2cccs2)c2nc3ccccc3nc21	-0.19	-5	-1	9	8.4*	8	13480*	1328	+
O=C(NCC1CC1)C1(C(F)(F)F)CC(CCCO)CCCO1 (stereo not drawn)	0.082	.	.	.	.	.	.	.	.
O=C(O)CCC(=O)NC1CCCCC1NC(=O)CCC(=O)O (stereo not drawn)	.	.	.	-12	-0.082	.	.	.	.
COc1ccc(CCNC(=O)c2cnc3scc(C)n3c2=O)cc1OC	0.73	0	5	10	40*	7	17580*	1900	+
CCS(=O)(=O)c1nc2ccccc2n1Cc1ccccc1Cl	-1.3	2	10	11	16*	1	16608*	1152	+
N#C/C(=C\c1ccccc1)c1nc2ncccc2[nH]1	0.071	-16	-11	.	.	0	.	.	.
Cc1ccc(-c2nc3cccnc3o2)cc1NC(=O)COc1ccc(Cl)cc1C	0.62	-2	-5	10	-1.6	-2	.	.	.
Cc1nc(-c2ccccc2)sc1C1(C)CC(c2cccc([N+](=O)[O-])c2)=NO1 (stereo not drawn)	0.058	.	.	.	.	.	.	.	.
CCCCN1CC[C@H]2C=CC[C@@H](C(=O)Nc3ccccc3)[C@H]2C1=O	0.031	.	.	.	.	.	.	.	.
COc1ccc(S(=O)(=O)N2CCC(C(=O)N3CCCCC3)CC2)cc1OC	0.87	4	19	-2	7.6*	0	12168*	1644	+
COC(=O)/C=C/c1cc(F)ccc1S(=O)(=O)NC(C)(C)C	-0.46	.	.	.	.	.	.	.	.
O=C1c2cccc(Cl)c2C(=O)c2c1cccc2N1CCCC1	-1.9	.	.	.	.	.	.	.	.
COc1cc2c(cc1OC)CN(C(=O)CCCN1C(=O)c3ccccc3C1=O)CC2	0.22	-2	18	5	5*	19	7424*	1616	+
COC(=O)c1ccccc1S(=O)(=O)N(Cc1ccco1)Cc1cc2cc(OC)ccc2[nH]c1=O	-0.37	-9	7	-12	-0.014	-1	.	.	.
COc1cc2c(cc1OC)-c1cc(N3CCCCCC3)nc(=O)n1CC2	0.49	0	6	-1	3.9*	1	21696*	2196	+
CCNC(=S)NC1CC2CCCC(C1)N2Cc1ccco1 (stereo not drawn)	-0.013	2	-1	.	.	-3	.	.	.
CCOC(=O)c1c(C)c(C(=O)NCc2ccccc2OC)c(C)n1C	0.96	23	3	4	3.6*	18	7232*	1476	i
CCOC(=O)c1c(NC(=O)CN(CC)CC)sc2c1CCN(C(=O)OCC)C2	0.56	1	21	18	6.1*	-3	8852*	1716	+
COC(=O)C(C)Oc1ccc2c3c(c(=O)oc2c1)CCCCC3 (stereo not drawn)	-0.4	6	9	29	0.56	9	.	.	.
COc1ccc(C2Oc3ccccc3C3=C2C(c2cccs2)n2ncnc2N3)cc1 (stereo not drawn)	1.2	2	19	.	.	-14	.	.	.
COC(=O)c1c(NC(=O)c2ccco2)sc(C(=O)N2CCCC2)c1C	1.3	-5	4	10	6.9*	18	12140*	.	+
O=C1c2ccccc2C(=O)N1Cc1nc2ccccc2c(=O)n1CCN1CCOCC1	-0.69	.	.	-37	-0.58	.	.	.	.
COc1cc2c(cc1OC)-c1cc(OCc3cccnc3)nc(=O)n1CC2	0.65	5	0	4	19*	-4	25704*	2128	+
COc1cc2c(cc1OC)C(C)N(C(=O)C1COc3ccccc3O1)CC2 (stereo not drawn)	0.017	4	13	9	7.3*	9	19292*	1592	+
SMILES	hDAT+cocaine	E coli WT exp	PostGolgi ctrl	tolC growth inh	D1 mod	PostGolgi yeast	D1 PAM confirm	D1 no dopamine	Isoprot counter
O=C(NC1CCCCC1)c1cnn2c(C(F)(F)F)cc(-c3ccco3)nc12	-0.81	-3	4	21	5.3*	18	6744*	1356	+
c1ccc(Nc2nc(N3CCCCC3)nc(N3CCNCC3)n2)cc1	0.05	32	15	-3	0.86	1	.	.	.
c1ccc(Cn2nnc3c(N4CCCCCC4)ncnc32)cc1	0.17	4	14	54	6.4*	5	7556*	1448	+
CSc1nnc2c3ccccc3n(CCc3ccccc3)c2n1	-0.0033	0	18	-4	0.47	0	.	.	.
CC(C)CSc1nc2c(c(=O)[nH]c(=O)n2C)n1CCc1ccccc1	-0.38	-5	22	5	19*	4	14104*	1444	+
Cc1nc(CC(=O)N2CCN(c3cccc(C)c3C)CC2)cs1	-0.27	1	12	11	-0.74	3	.	.	.
COc1ccc(C2(C)NC(=O)N(CC(=O)Nc3ccc4c(c3)OCO4)C2=O)cc1OC (stereo not drawn)	0.41	-1	-2	.	.	-3	.	.	.
COc1ccccc1CNC(=O)c1ccc(NS(=O)(=O)c2c(C)noc2C)cc1	-0.75	2	-9	-12	4.2*	9	6660*	1648	i
CN(C)CCNC(=O)C1CCCNC1=O (stereo not drawn)	-1.1	-3	1	.	.	0	.	.	.
COc1ccc(C2CC(=O)c3cnc(NC(=O)c4ccccc4)nc3C2)cc1OC (stereo not drawn)	-0.76	-8	3	2	4.6*	1	9012*	1692	+
CC(C)(C)c1[nH]nc2c1C(c1cccnc1)C(C#N)=C(N)O2 (stereo not drawn)	-0.28	12	-6	3	-0.32	5	.	.	.
Cn1c(=O)c2c(nc(SCC(=O)NC3CCCCC3)n2C)n(C)c1=O	.	.	.	0	0.13	.	.	.	.
CSc1nnc2c3ccccc3n(Cc3ccccc3)c2n1	-0.55	-4	15	-3	10*	24	15672*	1436	+
CCc1nc(N2CCOCC2)c(C#N)c2c1CCCC2	1.5	7	30	2	.	-2	.	.	.
CCC(c1nnc(SCC(=O)Nc2nnc(-c3ccccc3)o2)n1Cc1ccccc1)N(C)C (stereo not drawn)	1.2	7	-2	6	1.1	16	.	.	.
COc1cccc2sc(Nc3nnc(-c4ccc(F)cc4)o3)nc12	-2.4	-14	-1	.	.	3	.	.	.
C=CCNc1nc(Nc2ccc(OC)cc2OC)nc(OCC)n1	0.72	-1	14	-5	3.8*	17	10064*	1524	+
OCc1nc2ccccc2n1CCCOc1ccccc1	0.38	0	3	6	-1.4	5	.	.	.
CCOC(=O)C(C)Oc1cccc2c(=O)n(CC(=O)NCc3ccco3)ccc12 (stereo not drawn)	-1.3	-3	5	0	3.3*	-11	6652*	1628	i
CCOc1nc(C#N)nc(N2CCCCC2)n1	0.035	-3	3	12	2.6*	-4	10912*	1612	+

Screening data deposited in PubChem by several laboratories.
